The values below come from ChEMBL document CHEMBL3865824, “New (E)-1-alkyl-1H-benzo[d]imidazol-2-yl)methylene)indolin-2-ones: Synthesis, in vitro cytotoxicity evaluation and apoptosis inducing studies” (Eur J Med Chem, 2016).

Structures are written as SMILES. Calls of active or inactive are those of the source. No cut-off for these calls is given here.

Data set [1] has as its system MDA-MB-231. Nature of the data set: Induction of apoptosis in human MDA-MB-231 cells assessed as cell shrinkage at 1 to 4 uM after 24 hrs by phase contrast microscopic analysis. Type of data set: functional, cell-based. A digest of the protocol:
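MDA-MB-231 treated at 1, 2 or 4 µM for 24 h. Morphology examined and photographed by phase contrast microscopy against untreated control cells.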

Data set [2] in a line: Cell cycle arrest in human MDA-MB-231 cells assessed as accumulation at G0/G1 phase at 4 uM after 24 hrs by propidium iodide staining based FACS analysis (reference value: 50.4 %). The data set is classed as functional. A digest of the protocol: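 MDA-MB-231 at 1×10^6 cells/well treated with 1, 2 or 4 µM for 24 h, with a DMSO control. Cells harvested by trypsin, washed with PBS and fixed in 70% ethanol for 30 min at 4 °C. Stained 15 min at room temperature in the dark with PI buffer containing Triton X and DNase-free RNase A. Analysed by flow cytometry; G0/G1, S and G2/M fractions quantified.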

Data set [3] can be described thus: Cytotoxicity against human PC3 cells assessed as reduction in cell viability after 48 hrs by MTT assay. The data set is classed as functional, cell-based. The note with it: PC-3, 48 h. A digest of the protocol: (§1)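 Cells grown in DMEM or MEM with 10% FBS at 37 °C, 5% CO2. Seeded at 1×10^4 cells/well, incubated 48 h, then exposed to compound for 48 h with vehicle control. MTT (5 mg/mL stock) added for 4 h; formazan dissolved in DMSO, absorbance read at 570 nm. Preliminary screen at 50 µM. Compounds giving >50% inhibition were tested for dose-response curves; IC50 derived by linear regression of % inhibition versus concentration. Mean of three independent experiments in triplicate.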

The nature of data set [4]: Cytotoxicity against human DU145 cells assessed as reduction in cell viability after 48 hrs by MTT assay. Type of data set: functional, cell-based. The note with it: DU-145, 48 h. A digest of the protocol:
as §1

The nature of data set [5]: Cytotoxicity against human MDA-MB-231 cells assessed as reduction in cell viability after 48 hrs by MTT assay. The data set is classed as functional, cell-based. The note with it: MDA-MB-231, 48 h. A digest of the protocol: as §1
The nature of data set [6]: Cytotoxicity against human MCF10A cells assessed as reduction in cell viability after 48 hrs by MTT assay. Type of data set: toxicity, cell-based, MCF-10A. A digest of the protocol:
as §1

Data set [7] can be described thus: Selectivity ratio of IC50 for human MCF10A cells to IC50 for human A549 cells. The settings on record: MCF10A cells versus A549 cells, read-out: Ratio IC50. Type of data set: ADME, cell-based.
In data set [8] the test system is MDA-MB-231. Nature of the data set: Inhibition of F-actin polymerization in human MDA-MB-231 cells assessed as disruption of stress fibres at 1 to 4 uM after 12 hrs by rhodamine-phalloidin/hoechst […]-dual staining based confocal microscopic analysis. The data set is classed as cell-based. A digest of the protocol: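 MDA-MB-231 cells (1×10^6/well) were grown on coverslips for 24 h, then exposed 12 h to 1, 2 and 4 μM. After a PBS wash and fixation in 4% paraformaldehyde, F-actin was stained with rhodamine-phalloidin and nuclei with Hoechst […]. Slides were mounted in anti-fade reagent and imaged by confocal microscopy (20× objective).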

The subject of data set [9] is MDA-MB-231. Nature of the data set: Induction of apoptosis in human MDA-MB-231 cells assessed as cell membrane blebbing at 1 uM after 24 hrs by AO/EB-dual staining based fluorescent microscopic analysis. Type of data set: functional. A digest of the protocol:
(§2)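 MDA-MB-231 plated at 1×10^6 cells/mL and treated at 1, 2 or 4 µM, with a DMSO control. Incubation time is given as 48 h in the methods and 24 h in the figure legend. AO and EB added at 10 µg/mL each. Cells viewed within 10 min by fluorescence microscopy (excitation 488 nm, emission 550 nm) at 200×.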

The subject of data set [10] is MDA-MB-231. The experiment in a line: Induction of apoptosis in human MDA-MB-231 cells assessed as destructive fragmentation of chromatin at 4 uM after 24 hrs by AO/EB-dual staining based fluorescent microscopic analysis. Type of data set: functional, cell-based. A digest of the protocol:
as §2

In data set [11] the test system is MDA-MB-231. The experiment in a line: Induction of apoptosis in human MDA-MB-231 cells assessed as loss of mitochondrial membrane potential at 4 uM after 24 hrs by rhodamine-123 -based spectrofluorometric analysis relative to control. The data set is classed as functional. A digest of the protocol: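 MDA-MB-231 cells were plated at 5×10^5 cells/mL in 6-well plates, left to adhere overnight, then treated 24 h at 1, 2 and 4 μM. Cells were trypsinized, washed in PBS and loaded with rhodamine-123 (10 μg/mL) in PBS for 30 min at room temperature. After two PBS washes, fluorescence was read by spectrofluorometer (ex 480/em 530 nm). Loss is expressed against control; three independent experiments in triplicate.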

Data set [12] has as its system MDA-MB-231. Nature of the data set: Induction of superoxide production in human MDA-MB-231 cells after 48 hrs by mitoSOX red-probe based fluorescent microscopic analysis. The data set is classed as functional, cell-based. A digest of the protocol:
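Cells were seeded at 1×10^5/well in 24-well plates and left to adhere overnight, then treated at different concentrations (methods: medium removed after 24 h; legend: 48 h treatment). After a PBS wash, cells were loaded with MitoSOX Red in HBSS for 15 min at 37 °C, washed three times with PBS and imaged by fluorescence microscopy against DMSO control.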

Data set [13] has as its system MDA-MB-231. Nature of the data set: Induction of apoptosis in human MDA-MB-231 cells assessed as increase in Bax expression after 24 hrs by Western blot analysis. The data set is classed as functional, cell-based. A digest of the protocol:
(§3)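 MDA-MB-231 treated at 1, 2 or 4 µM for 24 h. Whole-cell extracts prepared in RIPA buffer. Blots probed with rabbit anti-caspase-3, anti-Bcl2 and anti-β-actin (1:1000) and anti-Bax (1:500), then HRP secondaries and ECL detection. Membranes stripped and reprobed. Bands quantified by densitometry as fold change versus control. Mean ± SEM, n=3.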

Data set [14] relates to MDA-MB-231. Nature of the data set: Induction of apoptosis in human MDA-MB-231 cells assessed as viable cells at 1 uM after 24 hrs by Annexin V-FITC/propidium iodide-staining based FACS analysis (reference value: 89.5 %). The data set is classed as functional. The note with it: MDA-MB-231, 24 h, read-out: Activity.
In data set [15] the test system is MDA-MB-231. The experiment in a line: Induction of apoptosis in human MDA-MB-231 cells assessed as early apoptotic cells at 1 uM after 24 hrs by Annexin V-FITC/propidium iodide-staining based FACS analysis (reference value: 4.1 %). Type of data set: functional.
Data set [16] relates to MDA-MB-231. Nature of the data set: Induction of apoptosis in human MDA-MB-231 cells assessed as late apoptotic cells at 1 uM after 24 hrs by Annexin V-FITC/propidium iodide-staining based FACS analysis (reference value: 3.6 %). The data set is classed as functional.
Data set [17] concerns MDA-MB-231. Nature of the data set: Induction of apoptosis in human MDA-MB-231 cells assessed as early apoptotic cells at 2 uM after 24 hrs by Annexin V-FITC/propidium iodide-staining based FACS analysis (reference value: 4.1 %). Type of data set: functional.
In data set [18] the test system is MDA-MB-231. Nature of the data set: Induction of apoptosis in human MDA-MB-231 cells assessed as early apoptotic cells at 4 uM after 24 hrs by Annexin V-FITC/propidium iodide-staining based FACS analysis (reference value: 4.1 %). Type of data set: functional.
The test system of data set [19] is MDA-MB-231. The experiment in a line: Induction of apoptosis in human MDA-MB-231 cells assessed as increase in caspase-3 expression after 24 hrs by Western blot analysis. The data set is classed as functional, cell-based. A digest of the protocol: as §3
Data set [20] in a line: Cytotoxicity against human MCF7 cells assessed as growth inhibition at 50 uM after 48 hrs by MTT assay relative to control. Type of data set: functional. The settings on record: MCF7, 48 h, read-out: GI. A digest of the protocol: as §1
The nature of data set [21]: Cytotoxicity against HGC cells assessed as growth inhibition at 50 uM after 48 hrs by MTT assay relative to control. The note with it: Homo sapiens, read-out: GI. The data set is classed as functional. A digest of the protocol:
as §1

Data set [22] in a line: Cell cycle arrest in human MDA-MB-231 cells assessed as after 24 hrs by propidium iodide staining based FACS analysis.

For `CC(C)n1c(/C=C2/C(=O)Nc3ccc(Br)cc32)nc2ccccc21`, the result in data set [1], in data set [9] and in data set [10] was Active. The Activity in data set [2] was 74.7%; in data set [11], 38.5%; in data set [12] it was “Dose-dependent effect”; in [13], “Dose-dependent effect”; in data set [15], 8.6%; in data set [16], 4.7%. The Activity is 18.7% in data set [17], 23.4% in data set [18], “Dose-dependent effect” in [19] and “Dose-dependent effect” in [22]. Further, the values for the IC50 in [3], in [4] and in data set [5] were 10.7 µM, 7.5 µM and 3.26 µM, respectively. The IC50 at 48 h in [6] stood at 56.9 µM. For the same molecule, the selectivity ratio in data set [7] amounted to 6.5. In addition, the inhibition result in data set [8] is “Active”. In data set [14], the viability at 1 µM is 83.3%. Also, the inhibition of growth at 50 µM in [20] and in data set [21] was greater than 50% throughout.
